{
  "source": "ChEMBL document CHEMBL1154807",
  "about": "“Synthesis and antibacterial activity of novel 3-O-carbamoyl derivatives of clarithromycin and 11,12-cyclic carbonate azithromycin” (2010)",
  "format_in_all_cases": "functional",
  "key": {"Streptococcus pneumoniae [1]": {"tested_on": "Streptococcus pneumoniae", "test": "Antibacterial activity against erythromycin-resistant Streptococcus pneumoniae AB11 by standard dilution assay", "in_short": "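Readout is minimal inhibitory concentration (MIC). The strain carries both erm- and mef-encoded erythromycin resistance. It was tested within a six-strain Gram-positive panel alongside clarithromycin and azithromycin references.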"}, "Streptococcus pneumoniae [2]": {"tested_on": "Streptococcus pneumoniae", "test": "Antibacterial activity against erythromycin-resistant Streptococcus pneumoniae B1 by standard dilution assay", "in_short": "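Readout is minimal inhibitory concentration (MIC). Erythromycin resistance in this strain is erm-encoded. It was tested within a six-strain Gram-positive panel alongside clarithromycin and azithromycin references.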"}, "Streptococcus pyogenes": {"tested_on": "Streptococcus pyogenes", "test": "Antibacterial activity against erythromycin-susceptible Streptococcus pyogenes by standard dilution assay"}, "Streptococcus pneumoniae [3]": {"tested_on": "Streptococcus pneumoniae", "test": "Antibacterial activity against erythromycin-resistant Streptococcus pneumoniae A22072 by standard dilution assay", "in_short": "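Readout is minimal inhibitory concentration (MIC). The strain carries mef-encoded erythromycin resistance. It was tested within a six-strain Gram-positive panel alongside clarithromycin and azithromycin references.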"}, "Streptococcus pneumoniae [4]": {"tested_on": "Streptococcus pneumoniae", "test": "Antibacterial activity against erythromycin-susceptible Streptococcus pneumoniae ATCC 49619 by standard dilution assay", "in_short": "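MIC read-out, determined against a panel of six Gram-positive strains: three erythromycin-susceptible and three erythromycin-resistant S. pneumoniae (erm, mef, or erm plus mef). Clarithromycin and azithromycin were run alongside as reference macrolides.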"}, "Staphylococcus aureus": {"tested_on": "Staphylococcus aureus", "test": "Antibacterial activity against erythromycin-susceptible Staphylococcus aureus ATCC 25923 by standard dilution assay"}},
  "data": [
    {"smiles": "CC[C@H]1OC(=O)[C@H](C)[C@@H](OC(=O)NCCc2ccccc2Cl)[C@H](C)[C@@H](O[C@@H]2O[C@H](C)C[C@H](N(C)C)[C@H]2O)[C@](C)(O)C[C@@H](C)CN(C)[C@H](C)[C@H]2OC(=O)O[C@@]21C", "values": [
      {"measurement": "MIC", "setting": "Streptococcus pneumoniae [1]", "result": 8, "unit": "µg/mL"},
      {"measurement": "MIC", "setting": "Streptococcus pneumoniae [2]", "result": 32, "unit": "µg/mL"},
      {"measurement": "MIC", "setting": "Streptococcus pyogenes", "result": 8, "unit": "µg/mL"},
      {"measurement": "MIC", "setting": "Streptococcus pneumoniae [3]", "result": 16, "unit": "µg/mL"},
      {"measurement": "MIC", "setting": "Streptococcus pneumoniae [4]", "result": 4, "unit": "µg/mL"},
      {"measurement": "MIC", "setting": "Staphylococcus aureus", "result": 32, "unit": "µg/mL"}
    ]},
    {"smiles": "CC[C@H]1OC(=O)[C@H](C)[C@@H](OC(=O)NCc2ccccc2)[C@H](C)[C@@H](O[C@@H]2O[C@H](C)C[C@H](N(C)C)[C@H]2O)[C@](C)(O)C[C@@H](C)CN(C)[C@H](C)[C@H]2OC(=O)O[C@@]21C", "values": [
      {"measurement": "MIC", "setting": "Streptococcus pneumoniae [1]", "result": 64, "unit": "µg/mL"},
      {"measurement": "MIC", "setting": "Streptococcus pneumoniae [2]", "result": 64, "unit": "µg/mL"},
      {"measurement": "MIC", "setting": "Streptococcus pyogenes", "result": 32, "unit": "µg/mL"},
      {"measurement": "MIC", "setting": "Streptococcus pneumoniae [3]", "result": 128, "unit": "µg/mL"},
      {"measurement": "MIC", "setting": "Streptococcus pneumoniae [4]", "result": 16, "unit": "µg/mL"},
      {"measurement": "MIC", "setting": "Staphylococcus aureus", "result": 64, "unit": "µg/mL"}
    ]},
    {"smiles": "CC[C@H]1OC(=O)[C@H](C)[C@@H](OC(=O)NCCc2ccccc2)[C@H](C)[C@@H](O[C@@H]2O[C@H](C)C[C@H](N(C)C)[C@H]2O)[C@](C)(O)C[C@@H](C)CN(C)[C@H](C)[C@H]2OC(=O)O[C@@]21C", "values": [
      {"measurement": "MIC", "setting": "Streptococcus pneumoniae [1]", "result": 32, "unit": "µg/mL"},
      {"measurement": "MIC", "setting": "Streptococcus pneumoniae [2]", "result": 64, "unit": "µg/mL"},
      {"measurement": "MIC", "setting": "Streptococcus pyogenes", "result": 8, "unit": "µg/mL"},
      {"measurement": "MIC", "setting": "Streptococcus pneumoniae [3]", "result": 64, "unit": "µg/mL"},
      {"measurement": "MIC", "setting": "Streptococcus pneumoniae [4]", "result": 4, "unit": "µg/mL"},
      {"measurement": "MIC", "setting": "Staphylococcus aureus", "result": 64, "unit": "µg/mL"}
    ]},
    {"smiles": "CCCCNC(=O)O[C@H]1[C@H](C)[C@@H](O[C@@H]2O[C@H](C)C[C@H](N(C)C)[C@H]2O)[C@](C)(O)C[C@@H](C)CN(C)[C@H](C)[C@H]2OC(=O)O[C@]2(C)[C@@H](CC)OC(=O)[C@@H]1C", "values": [
      {"measurement": "MIC", "setting": "Streptococcus pneumoniae [1]", "result": 32, "unit": "µg/mL"},
      {"measurement": "MIC", "setting": "Streptococcus pneumoniae [2]", "result": 64, "unit": "µg/mL"},
      {"measurement": "MIC", "setting": "Streptococcus pyogenes", "result": 8, "unit": "µg/mL"},
      {"measurement": "MIC", "setting": "Streptococcus pneumoniae [3]", "result": 128, "unit": "µg/mL"},
      {"measurement": "MIC", "setting": "Streptococcus pneumoniae [4]", "result": 8, "unit": "µg/mL"},
      {"measurement": "MIC", "setting": "Staphylococcus aureus", "result": 64, "unit": "µg/mL"}
    ]},
    {"smiles": "CCCCCNC(=O)O[C@H]1[C@H](C)[C@@H](O[C@@H]2O[C@H](C)C[C@H](N(C)C)[C@H]2O)[C@](C)(O)C[C@@H](C)CN(C)[C@H](C)[C@H]2OC(=O)O[C@]2(C)[C@@H](CC)OC(=O)[C@@H]1C", "values": [
      {"measurement": "MIC", "setting": "Streptococcus pneumoniae [1]", "result": 32, "unit": "µg/mL"},
      {"measurement": "MIC", "setting": "Streptococcus pneumoniae [2]", "result": 32, "unit": "µg/mL"},
      {"measurement": "MIC", "setting": "Streptococcus pyogenes", "result": 16, "unit": "µg/mL"},
      {"measurement": "MIC", "setting": "Streptococcus pneumoniae [3]", "result": 64, "unit": "µg/mL"},
      {"measurement": "MIC", "setting": "Streptococcus pneumoniae [4]", "result": 4, "unit": "µg/mL"},
      {"measurement": "MIC", "setting": "Staphylococcus aureus", "result": 64, "unit": "µg/mL"}
    ]},
    {"smiles": "CC[C@H]1OC(=O)[C@H](C)[C@@H](O)[C@H](C)[C@@H](O[C@@H]2O[C@H](C)C[C@H](N(C)C)[C@H]2OC(C)=O)[C@](C)(O)C[C@@H](C)CN(C)[C@H](C)[C@@H](O)[C@]1(C)O", "values": [
      {"measurement": "MIC", "setting": "Streptococcus pneumoniae [1]", "result": 256, "unit": "µg/mL"},
      {"measurement": "MIC", "setting": "Streptococcus pneumoniae [2]", "result": 128, "unit": "µg/mL"},
      {"measurement": "MIC", "setting": "Streptococcus pyogenes", "result": 128, "unit": "µg/mL"},
      {"measurement": "MIC", "setting": "Streptococcus pneumoniae [3]", "result": 128, "unit": "µg/mL"},
      {"measurement": "MIC", "setting": "Streptococcus pneumoniae [4]", "result": 128, "unit": "µg/mL"},
      {"measurement": "MIC", "setting": "Staphylococcus aureus", "result": 128, "unit": "µg/mL"}
    ]},
    {"smiles": "CC[C@H]1OC(=O)[C@H](C)[C@@H](O)[C@H](C)[C@@H](O[C@@H]2O[C@H](C)C[C@H](N(C)C)[C@H]2OC(C)=O)[C@@](C)(OC)C[C@@H](C)C(=O)[C@H](C)[C@@H](O)[C@]1(C)O", "values": [
      {"measurement": "MIC", "setting": "Streptococcus pneumoniae [1]", "result": 256, "unit": "µg/mL"},
      {"measurement": "MIC", "setting": "Streptococcus pneumoniae [2]", "result": 128, "unit": "µg/mL"},
      {"measurement": "MIC", "setting": "Streptococcus pyogenes", "result": 128, "unit": "µg/mL"},
      {"measurement": "MIC", "setting": "Streptococcus pneumoniae [3]", "result": 128, "unit": "µg/mL"},
      {"measurement": "MIC", "setting": "Streptococcus pneumoniae [4]", "result": 128, "unit": "µg/mL"},
      {"measurement": "MIC", "setting": "Staphylococcus aureus", "result": 128, "unit": "µg/mL"}
    ]},
    {"smiles": "CC[C@H]1OC(=O)[C@H](C)[C@@H](OC(=O)NCc2ccc(OC)cc2)[C@H](C)[C@@H](O[C@@H]2O[C@H](C)C[C@H](N(C)C)[C@H]2O)[C@](C)(O)C[C@@H](C)CN(C)[C@H](C)[C@H]2OC(=O)O[C@@]21C", "values": [
      {"measurement": "MIC", "setting": "Streptococcus pneumoniae [1]", "result": 64, "unit": "µg/mL"},
      {"measurement": "MIC", "setting": "Streptococcus pneumoniae [2]", "result": 64, "unit": "µg/mL"},
      {"measurement": "MIC", "setting": "Streptococcus pyogenes", "result": 16, "unit": "µg/mL"},
      {"measurement": "MIC", "setting": "Streptococcus pneumoniae [3]", "result": 128, "unit": "µg/mL"},
      {"measurement": "MIC", "setting": "Streptococcus pneumoniae [4]", "result": 8, "unit": "µg/mL"},
      {"measurement": "MIC", "setting": "Staphylococcus aureus", "result": 128, "unit": "µg/mL"}
    ]},
    {"smiles": "CC[C@H]1OC(=O)[C@H](C)[C@@H](OC(=O)NCc2ccc(F)cc2)[C@H](C)[C@@H](O[C@@H]2O[C@H](C)C[C@H](N(C)C)[C@H]2O)[C@](C)(O)C[C@@H](C)CN(C)[C@H](C)[C@H]2OC(=O)O[C@@]21C", "values": [
      {"measurement": "MIC", "setting": "Streptococcus pneumoniae [1]", "result": 64, "unit": "µg/mL"},
      {"measurement": "MIC", "setting": "Streptococcus pneumoniae [2]", "result": 64, "unit": "µg/mL"},
      {"measurement": "MIC", "setting": "Streptococcus pyogenes", "result": 16, "unit": "µg/mL"},
      {"measurement": "MIC", "setting": "Streptococcus pneumoniae [3]", "result": 32, "unit": "µg/mL"},
      {"measurement": "MIC", "setting": "Streptococcus pneumoniae [4]", "result": 4, "unit": "µg/mL"},
      {"measurement": "MIC", "setting": "Staphylococcus aureus", "result": 64, "unit": "µg/mL"}
    ]},
    {"smiles": "CC[C@H]1OC(=O)[C@H](C)[C@@H](O[C@H]2C[C@@](C)(OC)[C@@H](O)[C@H](C)O2)[C@H](C)[C@@H](O[C@@H]2O[C@H](C)C[C@H](N(C)C)[C@H]2O)[C@](C)(O)C[C@@H](C)CN(C)[C@H](C)[C@@H](O)[C@]1(C)O", "note": "[AZITHROMYCIN]", "values": [
      {"measurement": "MIC", "setting": "Streptococcus pneumoniae [1]", "result": 256, "unit": "µg/mL"},
      {"measurement": "MIC", "setting": "Streptococcus pneumoniae [2]", "result": 128, "unit": "µg/mL"},
      {"measurement": "MIC", "setting": "Streptococcus pyogenes", "result": 0.12, "unit": "µg/mL"},
      {"measurement": "MIC", "setting": "Streptococcus pneumoniae [3]", "result": 4, "unit": "µg/mL"},
      {"measurement": "MIC", "setting": "Streptococcus pneumoniae [4]", "result": 0.03, "unit": "µg/mL"},
      {"measurement": "MIC", "setting": "Staphylococcus aureus", "result": 0.25, "unit": "µg/mL"}
    ]},
    {"smiles": "CC[C@H]1OC(=O)[C@H](C)[C@@H](O[C@H]2C[C@@](C)(OC)[C@@H](O)[C@H](C)O2)[C@H](C)[C@@H](O[C@@H]2O[C@H](C)C[C@H](N(C)C)[C@H]2O)[C@](C)(OC)C[C@@H](C)C(=O)[C@H](C)[C@@H](O)[C@]1(C)O", "note": "[CLARITHROMYCIN]", "values": [
      {"measurement": "MIC", "setting": "Streptococcus pneumoniae [1]", "result": 128, "unit": "µg/mL"},
      {"measurement": "MIC", "setting": "Streptococcus pneumoniae [2]", "result": 64, "unit": "µg/mL"},
      {"measurement": "MIC", "setting": "Streptococcus pyogenes", "result": 0.12, "unit": "µg/mL"},
      {"measurement": "MIC", "setting": "Streptococcus pneumoniae [3]", "result": 4, "unit": "µg/mL"},
      {"measurement": "MIC", "setting": "Streptococcus pneumoniae [4]", "result": 0.03, "unit": "µg/mL"},
      {"measurement": "MIC", "setting": "Staphylococcus aureus", "result": 0.12, "unit": "µg/mL"}
    ]}
  ]
}
